Source: PubChem BioAssay (Sanford-Burnham Center for Chemical Genomics)
FLuc inh counter: Photinus pyralis luciferase inhibition counter-screen. P08659. ATPLite firefly luciferase biochemical luminescence, 10 min. inhibition, % at 10 µM. hit rate 1.5% among 200,000. AID 1006;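 active = inhibition above about 50% when tested at 10 µM, limit read from the data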
Target sequence (P08659 whole entry, looked up): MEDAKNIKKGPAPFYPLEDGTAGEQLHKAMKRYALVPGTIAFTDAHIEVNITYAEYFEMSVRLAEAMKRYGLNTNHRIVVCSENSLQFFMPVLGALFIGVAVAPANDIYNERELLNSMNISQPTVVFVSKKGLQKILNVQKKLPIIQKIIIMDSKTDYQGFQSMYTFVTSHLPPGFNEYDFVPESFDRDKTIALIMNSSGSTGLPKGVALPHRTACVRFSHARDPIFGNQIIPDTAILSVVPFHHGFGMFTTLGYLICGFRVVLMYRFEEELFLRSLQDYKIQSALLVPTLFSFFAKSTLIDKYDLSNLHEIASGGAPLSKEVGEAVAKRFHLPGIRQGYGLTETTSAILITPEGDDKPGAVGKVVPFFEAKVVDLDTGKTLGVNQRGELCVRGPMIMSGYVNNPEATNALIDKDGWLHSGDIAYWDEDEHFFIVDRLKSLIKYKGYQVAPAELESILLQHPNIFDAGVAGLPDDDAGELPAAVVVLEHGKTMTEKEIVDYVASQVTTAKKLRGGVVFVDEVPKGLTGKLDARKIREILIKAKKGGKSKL
FLuc stim CS: affects firefly luciferase, flagging false hits in luciferase stimulation screens. ATPlite luciferase biochemical, luminescence, 10 min; 0 = ATP-free wells, 1 = DMSO control. 200,000 tested, under 10 active. activation factor at 10 µM. P08659;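 active = luciferase activation factor, scaled between plate controls, of at least 2 with compound at 10 µM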
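assay system = Luciferase/luciferin detection reagent, cell-free biochemical luciferase assay | also added = ATP substrate | times = 10 min post-reagent at room temperature | measured by = luminescence from luciferase reaction | measure = luciferase activation, seen as luminescence increase over controls | benchmarks = low control with PBS replacing ATP, high control enzyme plus ATP without compound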
PPC-1+TRAIL kill: compounds killing PPC-1 cancer cells with TRAIL present (potentiator screen, no TRAIL-free arm); PPC-1 cells + TRAIL, ATPLite viability luminescence; cell killing (% activity), % at 4 µM or 5 µM; hit rate 0.41% among 220,000; AID 1443;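 active = cell killing above 50% in the first pass at 4 µM, then a duplicate retest at 5 µM averaging 50% or more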;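 also: plate controls were cells with TRAIL plus DMSO for no effect and medium-only wells lacking cells for full effect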
C8 TRAIL sens: sensitizes caspase-8 expressing cells to TRAIL. NB7+C8 cells + TRAIL, ATPlite viability luminescence. inhibition (viability loss, TRAIL sensitization), % at 10 µM. hit rate 1% among 360,000. AID 624354;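 active = compounds causing at least 50% loss of cell viability in the single-dose screen, relative to plate controls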
The depositor's hits bear a star; ! = a repeat was not active. Rows were chosen to be rich in hits. Some 1.5% of all compounds tested hit in one or more screens of this group.

Screening Oc1ccccc1C1Nc2cccc3cccc(c23)N1 returned FLuc inh counter 64*, FLuc stim CS 0.4, PPC-1+TRAIL kill -16 and C8 TRAIL sens 1.
O=C(C[C@@H]1C/C=C/CC[C@H](Cc2ccc(F)cc2)C(=O)OC[C@@H](Cc2ccccc2)NC1=O)N[C@H](CO)Cc1ccccc1 was read as C8 TRAIL sens 77*.
Screening Oc1ccc(CCNc2c3ccccc3nc3ccccc23)cc1O returned C8 TRAIL sens 71*.
`CC(=O)Nc1cccc(-c2csc(Nc3ccc(C)cn3)n2)c1` gave FLuc inh counter 71*, FLuc stim CS 0.3, PPC-1+TRAIL kill 16 and C8 TRAIL sens 64*.
`CC(C)(C)C(=O)NCCCc1nc2ccccc2n1CCCOc1ccc(Cl)cc1` gave FLuc inh counter -5, FLuc stim CS 1.1, PPC-1+TRAIL kill 16 and C8 TRAIL sens 4.
Cc1ccc(-c2csc(Nc3ccccn3)n2)cc1 was read as C8 TRAIL sens 62*.
COc1ccccc1C(=O)NC(=Nc1nc2ccccc2o1)NC(=O)c1ccccc1OC was read as FLuc inh counter 4, FLuc stim CS 1, PPC-1+TRAIL kill 3 and C8 TRAIL sens 71*!.
Screening Cc1ccc(NC(=O)/C(C#N)=C/c2cn(CC(=O)NCc3ccco3)c3ccccc23)cc1C returned FLuc inh counter -1, FLuc stim CS 1, PPC-1+TRAIL kill 46 and C8 TRAIL sens 41.
Cc1ccc(C(=O)Oc2ccc(N3C(=O)CCC3=O)c(C)c2)cc1 was read as FLuc inh counter 54*, FLuc stim CS 0.5, PPC-1+TRAIL kill 14 and C8 TRAIL sens 2.
Screening Cc1ccc(S(=O)(=O)N2C[C@H]3N(C(=O)OC(C)C)N(C(=O)OC(C)C)C[C@H](OC(=O)NCc4ccco4)[C@@]3(O)C2)cc1 returned C8 TRAIL sens -25.
`Cc1ccc(C(=O)Oc2ccc(C(=O)COC(=O)c3cnccn3)cc2)cc1` gave FLuc inh counter -8, FLuc stim CS 1.1, PPC-1+TRAIL kill 1 and C8 TRAIL sens 51*.
For O=C1CNC(=S)N1c1nc(-c2ccccc2)cs1 the results were FLuc inh counter 12, FLuc stim CS 0.9, PPC-1+TRAIL kill 17 and C8 TRAIL sens -1.
Screening FC(F)(F)Oc1ccc(NC(=S)Nc2ccccc2N2CCOCC2)cc1 returned PPC-1+TRAIL kill 1 and C8 TRAIL sens 0.
For Cc1ccc(NC(=O)/C(C#N)=C(\N)C(Cl)(Cl)Cl)nc1 the results were FLuc inh counter 83*, FLuc stim CS 0.2, PPC-1+TRAIL kill -4 and C8 TRAIL sens 16.
`CCNC(=S)Nc1ccc(-c2nc3ccccc3[nH]2)cc1` gave FLuc inh counter 51*, FLuc stim CS 0.5, PPC-1+TRAIL kill 8 and C8 TRAIL sens 24.
`Cc1cc(C)cc(Cn2cc(CN3CC(N4CCN(Cc5ccccc5F)CC4)CS3(=O)=O)nn2)c1` (configuration not stated) gave C8 TRAIL sens 20.
CCOc1ccccc1Nc1ccc(C(=O)O)cc1NC(C)=O was read as FLuc inh counter -2, FLuc stim CS 1, PPC-1+TRAIL kill 54* and C8 TRAIL sens 5.
Screening O=C1CC(Cc2ccccc2)C(=O)N1Cc1ccco1 (configuration not stated) returned FLuc inh counter 87*, FLuc stim CS 0.1, PPC-1+TRAIL kill 4 and C8 TRAIL sens -9.
Screening O=C(CCl)Nc1ccc(N=Nc2ccccc2)cc1 returned FLuc inh counter 29, FLuc stim CS 0.7, PPC-1+TRAIL kill 28 and C8 TRAIL sens 27.
For O=[N+]([O-])c1ccc(S(=O)(=O)NCCS(=O)(=O)N2CCN(c3ccccc3)CC2)cc1 the results were C8 TRAIL sens 4.
Screening O=C(Nc1ccc2c(c1)OCCO2)c1cc(F)c(F)cc1Cl returned C8 TRAIL sens 20.
Screening Cc1cc(N/N=C/c2ccc(O)cc2O)nc(-c2ccccc2O)n1 returned FLuc inh counter 64*, FLuc stim CS 0.4, PPC-1+TRAIL kill 34 and C8 TRAIL sens 77*.
Screening Cc1cc(C(=O)COC(=O)c2ccc[nH]c2=O)c(C)n1-c1ccccc1 returned FLuc inh counter 91*, FLuc stim CS 0.1, PPC-1+TRAIL kill 62* and C8 TRAIL sens 72*.
`COc1ccccc1CC(NC(C)=O)C(=O)NC1CCN(S(=O)(=O)c2ccccc2)CC1` (configuration not stated) gave C8 TRAIL sens 10.
COc1ccccc1NC(=O)C(C)OC(=O)CCNS(=O)(=O)c1ccc(C)c(C)c1 (configuration not stated) was read as C8 TRAIL sens 16.
`Cc1ccc(C2CC2c2n[nH]c(=S)n2-c2ccc(Cl)cc2)cc1` (configuration not stated) gave FLuc inh counter -11, FLuc stim CS 1.1, PPC-1+TRAIL kill -6 and C8 TRAIL sens 72*.
c1ccc(CNc2c3ccccc3nc3ccccc23)cc1 was read as C8 TRAIL sens 35.
